Activity calls are given as the source filed them. The rule behind the calls is not given here.
System: Rattus norvegicus
Assay: Compound was tested for the ability to lower blood sugar level at the dose of 100 mg/kg in fasted rats, by using glucose tolerance test(GTT); NA=Inactive
Type: functional, organism-based
Parameters: dose 100 mg/kg
Procedure, shortened: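 Male albino rats (groups of five or six) fasted 18–24 h, given glucose 1 g/kg ip plus oral drug (range 0.1–100 mg/kg) or water for controls. Tail-vein blood glucose sampled over 0–3 h, read by ferricyanide autoanalyser method. Value is percent blood glucose lowering vs controls at 0.5 h; ≥9% lowering needed for significance at P = 0.05.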

| SMILES | Blood sugar lowering |
| --- | --- |
| NC1=NC(=O)C(c2ccccc2)O1 (centres undefined) | inactive |

System: Rattus norvegicus
Assay: Ability to lower blood sugar level at the dose of 25 mg/kg in fasted rats, by using glucose tolerance test(GTT)
Type: functional
Procedure, shortened: (§1)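 Male albino rats, groups of five or six, fasted 18–24 h. Glucose 1 g/kg given ip; test drug (0.1 to 100 mg/kg) or water (controls) given orally. Tail-vein blood sampled over 0–3 h; glucose (mg/100 mL) measured by Autoanalyser ferricyanide method. Value is percent lowering of blood glucose vs controls at 0.5 h; a lowering of ≥9% is needed for P = 0.05.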

| SMILES | Blood sugar lowering |
| --- | --- |
| CCSc1cccc(F)c1C1OC(=O)NC1=O (centres undefined) | 17% |
| CSc1cccc(F)c1C1OC(=O)NC1=O (centres undefined) | 18% |
| O=C1NC(=O)C(c2c(Cl)cccc2Cl)O1 (centres undefined) | 21% |
| COc1ccc(C#N)cc1C1OC(=O)NC1=O (centres undefined) | 19% |
| O=C1NC(=O)C(c2c(F)cccc2F)O1 (centres undefined) | 25% |
| O=C1NC(=O)C(Cc2ccccc2)O1 (centres undefined) | 9% |
| O=C1NC(=O)C(c2ccccc2[N+](=O)[O-])O1 (centres undefined) | 11% |
| COc1ccc(C2OC(=O)NC2=O)c(OC)c1 (centres undefined) | 10% |
| Cl.Nc1ccccc1C1OC(=O)NC1=O (centres undefined) | 15% |
| CSc1cccc(Cl)c1C1OC(=O)NC1=O (centres undefined) | 21% |
| CCc1ccc(OC)c(C2OC(=O)NC2=O)c1 (centres undefined) | 10% |
| CC(C)Oc1cccc(F)c1C1OC(=O)NC1=O (centres undefined) | 15% |
| Cc1ccc(F)cc1C1OC(=O)NC1=O (centres undefined) | 19% |

System: Rattus norvegicus
Assay: Compound was tested for the ability to lower blood sugar level at the dose of 100 mg/kg in fasted rats, by using glucose tolerance test(GTT)
Type: functional
Procedure, shortened: as §1

| SMILES | Blood sugar lowering |
| --- | --- |
| O=C1NC(=O)C(c2ccccc2)S1 (centres undefined) | 34% |
| O=C1NC(=S)OC1c1ccccc1 (centres undefined) | 17% |

System: Rattus norvegicus
Assay: Compound was tested for the ability to lower blood sugar level at the dose of 1 mg/kg in fasted rats, by using glucose tolerance test(GTT)
Type: functional
Procedure, shortened: as §1

| SMILES | Blood sugar lowering |
| --- | --- |
| COc1cccc(F)c1C1OC(=O)NC1=O (centres undefined) | 11% |
| COc1ccc(Cl)cc1C1OC(=O)NC1=O (centres undefined) | 12% |

System: Rattus norvegicus
Assay: Compound was tested for the ability to lower blood sugar level at the dose of 25 mg/kg in fasted rats, by using glucose tolerance test(GTT); NA=Inactive
Type: functional, organism-based
Parameters: dose 25 mg/kg
Procedure, shortened: as §1

| SMILES | Blood sugar lowering |
| --- | --- |
| O=C1NC(=O)C(c2ccccc2)S1 (centres undefined) | inactive |

System: Rattus norvegicus
Assay: Compound was tested for the ability to lower blood sugar level at the dose of 10 mg/kg in fasted rats, by using glucose tolerance test(GTT); NA=Inactive
Type: functional, organism-based
Parameters: dose 10 mg/kg
Procedure, shortened: as §1

| SMILES | Blood sugar lowering |
| --- | --- |
| COc1ccc(S(N)(=O)=O)cc1C1OC(=O)NC1=O (centres undefined) | inactive |
| C/C=C/Oc1cccc(Cl)c1C1OC(=O)NC1=O (centres undefined) | inactive |

System: Rattus norvegicus
Assay: Ability to lower blood sugar level at the dose of 25 mg/kg in fasted rats, by using glucose tolerance test(GTT)

| SMILES | Blood sugar lowering |
| --- | --- |
| COc1cccc([N+](=O)[O-])c1C1OC(=O)NC1=O (centres undefined) | 10% |

System: Rattus norvegicus
Assay: Compound was tested for the ability to lower blood sugar level at the dose of 25 mg/kg in rats, by using glucose tolerance test(GTT)
Type: functional
Procedure, shortened: as §1

| SMILES | Blood sugar lowering |
| --- | --- |
| O=C1NC(=O)C(c2ccccc2)O1 (centres undefined) [PEMOLINE DIONE] | 26% |

System: Rattus norvegicus
Assay: Ability to lower blood sugar level at the dose of 10 mg/kg in fasted rats, by using glucose tolerance test(GTT); NA=Inactive
Type: functional, organism-based
Parameters: dose 10 mg/kg
Procedure, shortened: as §1

| SMILES | Blood sugar lowering |
| --- | --- |
| COc1ccc(C(C)C)cc1C1OC(=O)NC1=O (centres undefined) | inactive |
| COc1cc(C)c(Cl)cc1C1OC(=O)NC1=O (centres undefined) | inactive |
| O=C1NC(=O)C(c2c(Cl)cccc2OCC2CC2)O1 (centres undefined) | inactive |
| COc1cccc(C2OC(=O)NC2=O)c1 (centres undefined) | inactive |
| COc1ccc(OC)c(C2OC(=O)NC2=O)c1 (centres undefined) | inactive |
| O=C1NC(=O)C(c2ccc(F)cc2C(F)(F)F)O1 (centres undefined) | inactive |
| COc1ccc(S(=O)(=O)N(C)C)cc1C1OC(=O)NC1=O (centres undefined) | inactive |
| O=C1NC(=O)C(c2c(Cl)cccc2-n2cccc2)O1 (centres undefined) | inactive |
| COc1cc(C2OC(=O)NC2=O)c(C)cc1F (centres undefined) | inactive |
| COc1cc(C2OC(=O)NC2=O)c(Cl)cc1C (centres undefined) | inactive |

System: Rattus norvegicus
Assay: Compound was tested for the ability to lower blood sugar level at the dose of 50 mg/kg in fasted rats, by using glucose tolerance test(GTT)
Type: functional
Procedure, shortened: as §1

| SMILES | Blood sugar lowering |
| --- | --- |
| COc1cccc(C2OC(=O)NC2=O)c1OC (centres undefined) | 12% |
| O=C1NC(=O)C(c2ccc(Cl)cc2)O1 (centres undefined) | 12% |

System: Rattus norvegicus
Assay: Ability to lower blood sugar level at the dose of 5 mg/kg in fasted rats, by using glucose tolerance test(GTT)
Type: functional
Procedure, shortened: as §1

| SMILES | Blood sugar lowering |
| --- | --- |
| COc1ccc(Br)cc1C1OC(=O)NC1=O (centres undefined) | 22% |
| CC(=O)Nc1ccccc1C1OC(=O)NC1=O (centres undefined) | 14% |
| CCOc1ccc(F)cc1C1OC(=O)NC1=O (centres undefined) | 9% |
| CCOc1ccc(Cl)cc1C1OC(=O)NC1=O (centres undefined) | 11% |
| CCOc1cccc(F)c1C1OC(=O)NC1=O (centres undefined) | 9% |
| CCOc1ccccc1C1OC(=O)NC1=O (centres undefined) | 15% |
| COc1ccccc1C1OC(=O)NC1=O (centres undefined) | 14% |
| O=C1NC(=O)C(c2ccccc2F)O1 (centres undefined) | 10% |

System: Rattus norvegicus
Assay: Ability to lower blood sugar level at the dose of 100 mg/kg in fasted rats, by using glucose tolerance test(GTT); NA=Inactive
Type: functional, organism-based
Parameters: dose 100 mg/kg
Procedure, shortened: as §1

| SMILES | Blood sugar lowering |
| --- | --- |
| CCC1(c2ccccc2)OC(=O)NC1=O (centres undefined) | inactive |
| CNC(=O)Nc1ccccc1C1OC(=O)NC1=O (centres undefined) | inactive |
| O=C1NC(=O)C(c2ccccc2)N1 (centres undefined) | inactive |
| CN1C(=O)OC(c2ccccc2)C1=O (centres undefined) | inactive |

System: Rattus norvegicus
Assay: Ability to lower blood sugar level at the dose of 100 mg/kg in fasted rats, by using glucose tolerance test(GTT)
Type: functional
Procedure, shortened: as §1

| SMILES | Blood sugar lowering |
| --- | --- |
| O=C1NC(=O)C(c2ccccc2)O1 (centres undefined) [PEMOLINE DIONE] | 35% |

System: Rattus norvegicus
Assay: Ability to lower blood sugar level at the dose of 10 mg/kg in fasted rats, by using glucose tolerance test(GTT)
Type: functional
Procedure, shortened: as §1

| SMILES | Blood sugar lowering |
| --- | --- |
| O=C1NC(=O)C(c2ccccc2)O1 (centres undefined) [PEMOLINE DIONE] | 13% |

— ChEMBL document CHEMBL1123180, “Improved glucose tolerance in rats treated with oxazolidinediones” (1986)
